Source: PubChem BioAssay
Rin1-Abl PPI inh: inhibitors of Rin1-Abl protein binding, primary screen, biochemical, TR-FRET; inhibition, % at 7.35 µM; AID 588664, 2011; Tyrosine-protein kinase ABL1 (Homo sapiens) + Ras and Rab interactor 1 (Homo sapiens), …; 0.4% of 360,000 active; in the data active = inhibition above about 5%, passing the limit was not always enough
RBBP9 inh: human RBBP9 inhibitors, primary screen, biochemical, fluorescence polarization, FP-Rh probe, HTS | inhibition, % at 7.94 µM | Serine hydrolase RBBP9 (Homo sapiens), O75884 | 0.2% of 220,000 active | AID 1515, 2009 | recombinant RBBP9;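 active = inhibition above the campaign mean of all tested compounds plus 3 SD, cut at about 14% in these data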
Target sequence (O75884 whole entry, looked up): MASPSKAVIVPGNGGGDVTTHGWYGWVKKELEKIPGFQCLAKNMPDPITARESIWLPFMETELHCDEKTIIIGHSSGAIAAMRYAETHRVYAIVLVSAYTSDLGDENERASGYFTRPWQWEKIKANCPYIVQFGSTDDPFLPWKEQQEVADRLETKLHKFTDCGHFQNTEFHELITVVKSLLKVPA
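Test system: recombinant human RBBP9. Quantity: 2.5 µM RBBP9 dispensing solution, before mixing. Detection: FP readout at 525/598 nm. Reagent: Serine-hydrolase probe FP-Rh, 375 nM pre-mixing. Measure: % inhibition. Control set: DMSO-treated enzyme wells and wells lacking RBBP9. Buffer or medium: Tris-NaCl-Pluronic buffer, pH 8.0. Times: preincubation 30 min plus labeling 45 min at 25 °C.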
ALR H2O2 inh: inhibitors of human ALR sulfhydryl oxidase, primary screen, biochemical, H2O2 detection, HRP-luminol luminescence, single point. FAD-linked sulfhydryl oxidase ALR (Homo sapiens), P55789. purified ALR, DTT oxidation. inhibition, % (concentration not given with the values). 3.8% of 290,000 active. AID 485317, 2010;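 active = mean replicate inhibition above about 79%, with every replicate also reaching it, limit read from the data; inconclusive = only one of the two criteria met; inactive = mean below limit and not every replicate reaching it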
Target sequence (P55789 whole entry, looked up): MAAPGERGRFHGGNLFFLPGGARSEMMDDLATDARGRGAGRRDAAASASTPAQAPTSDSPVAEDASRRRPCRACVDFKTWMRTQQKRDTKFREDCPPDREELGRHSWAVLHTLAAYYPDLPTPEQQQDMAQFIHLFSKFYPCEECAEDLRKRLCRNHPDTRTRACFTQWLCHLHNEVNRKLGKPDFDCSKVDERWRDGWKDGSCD
UBC13 polyUb: UBC13 polyubiquitin chain formation inhibitors, primary screen, biochemical, TR-FRET, uHTS; inhibition, % at 20 µM; Ubiquitin-conjugating enzyme E2 N (Homo sapiens), P61088; 0.47% of 330,000 active; AID 485273, 2010; in the data active = inhibition above about 45%, passing the limit was not always enough; inconclusive = no clear call, values can overlap the other calls
Target sequence (P61088 whole entry, looked up): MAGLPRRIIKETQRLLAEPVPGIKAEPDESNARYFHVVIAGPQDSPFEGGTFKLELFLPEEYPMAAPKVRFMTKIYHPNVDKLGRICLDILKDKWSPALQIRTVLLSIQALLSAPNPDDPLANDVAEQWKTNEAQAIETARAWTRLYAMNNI
SUMO HTRF inh: inhibitors of in vitro SUMOylation cascade, primary screen, biochemical, HTRF, uHTS | 0.36% of 290,000 active | inhibition, % at 35 µM | AID 2006, 2009 | SUMO-conjugating enzyme UBC9 (Homo sapiens), P63279 | HTRF SUMOylation assay, SAE1/SAE2 + UBC9; in the data active = inhibition above about 50%, passing the limit was not always enough; inconclusive = no clear call, values can overlap the other calls
PREPL inh: PREPL enzyme inhibitors, primary screen, biochemical, fluorescence polarization; 0.68% of 320,000 active; recombinant PREPL, fluorescence polarization activity-based probe; AID 2751, 2010; inhibition, % at 5.96 µM
PREPL inh cf: human PREPL enzyme inhibitors, confirmation, biochemical, fluorescence polarization. shares compounds with PREPL inh. recombinant PREPL, fluorescence polarization activity probe. inhibition, % at 5.96 µM. 67% of 2,000 active. AID 2803, 2010
Of the large screens only hits and unclear results are named; the others gave an inactive call (follow-up assays come after a bar, where shown). Hits are enriched below; roughly 4.3% of the tested compounds scored in any of these assays. Cut-off read from the data, not from the text of the source, unless noted: active = inhibition above about 43%; inactive = the rest.

CC(=NN1CC(=O)NC1=O)c1ccc([N+](=O)[O-])o1	none (no result: RBBP9 inh, ALR H2O2 inh, UBC13 polyUb, SUMO HTRF inh, PREPL inh)
CC1Cc2ccccc2N1CC(=O)Nc1ccc(S(=O)(=O)N(C)C)cc1 (centres undefined)	none
O=C(NC1CCCC1)c1ccc2nc(-c3ccco3)c(-c3ccco3)nc2c1	SUMO HTRF inh 51, PREPL inh 62 (no result: ALR H2O2 inh) | PREPL inh cf inactive
O=C(Nc1ccc2nc(C(F)(F)F)[nH]c2c1)[C@@H]1O[C@H](CO)[C@@H](O)[C@H]1O	none (no result: RBBP9 inh, ALR H2O2 inh, UBC13 polyUb, SUMO HTRF inh, PREPL inh)
CN(CC(=O)Nc1ccc(Cl)c(C(F)(F)F)c1)C(=O)CNC(=O)C1CCCCC1	none (no result: RBBP9 inh, SUMO HTRF inh)
O=C(O)c1ccc(Nc2nc3c(s2)CCCC3)cc1	none
O=C(OCC(=O)N1CCCCCC1)c1ccccc1Br	none (no result: RBBP9 inh, SUMO HTRF inh)
COc1ccc(C2CC(c3cccc(Cl)c3)n3nc(N)nc3N2)cc1 (centres undefined)	PREPL inh 55 | PREPL inh cf 57
N#Cc1nc(COc2ccc(-c3ccccc3)cc2)oc1NCCCN1CCOCC1	PREPL inh 45 | PREPL inh cf inactive
COc1ccc(C2CC(c3cccc(C)c3)n3nc(N)nc3N2)cc1 (centres undefined)	PREPL inh 55 | PREPL inh cf 59
CCCC1CCC(c2ccc(C(N)=O)cc2)CC1 (centres undefined)	none
COc1ccc(OCC(O)CN2CCN(c3ccccc3)CC2)cc1 (centres undefined)	none
C[C@]12C=CC(=O)C=C1CC[C@@H]1C2[C@@H](O)C[C@@]2(C)C1CC[C@]2(O)C(=O)COC(=O)CCC(=O)O (some centres undefined)	none (no result: RBBP9 inh)
CN(CCNC(=O)C1CCN(S(=O)(=O)c2cnc[nH]2)CC1)Cc1ccccc1	none
CC(C)Cn1cc(C(=O)N2CCN(c3ccccn3)CC2)c2c3ccccc3n(C)c2c1=O	PREPL inh 51 | PREPL inh cf inactive
CCO[C@H]1OC(C(=O)N2CCN(Cc3ccc4c(c3)OCO4)CC2)=C[C@@H](c2ccc3c(c2)OCO3)[C@@H]1CCCO	PREPL inh 49 | PREPL inh cf inactive
COC(=O)[C@@]12CCCCN1[C@H](c1ccc(-c3ccc(F)cc3)cc1)[C@@H]1C(=O)N(C)C(=O)[C@@H]12	PREPL inh 54 (no result: RBBP9 inh, SUMO HTRF inh) | PREPL inh cf 44
O=C(CSc1nnc(CNC(=O)c2ccco2)o1)Nc1cccc(Cl)c1	none (no result: RBBP9 inh)
COc1cc(CNc2ccc(NC(C)=O)cc2)ccc1OCc1ccccc1C	none
CC#CCN(Cc1ccco1)C(=O)c1ccc(OC2CCN(Cc3ccccn3)CC2)cc1	PREPL inh 49 (no result: RBBP9 inh) | PREPL inh cf inactive
Cc1ccc(C)c(S(=O)(=O)NCCN2CCOCC2)c1	none (no result: RBBP9 inh)
Cc1ccc(C2CC(c3ccc(C)cc3)n3nc(N)nc3N2)cc1 (centres undefined)	PREPL inh 53 | PREPL inh cf 48
Cc1cc(C)n2c(SCC(=O)Nc3ccc(F)cc3)nnc2n1	none
O=C(COc1ccc(Cl)cc1)Nc1cc2c3c(c1)CC(=O)N3CCC2	PREPL inh 47 (no result: RBBP9 inh, SUMO HTRF inh) | PREPL inh cf inactive
CCN(CC)CCC(c1cc(OC)c(OC)c(OC)c1)c1c(O)cc(OC)cc1OC (centres undefined)	PREPL inh 45 (no result: RBBP9 inh) | PREPL inh cf 47
O=C(O)c1cc(O)c2c(c1)[C@H]([C@H]1c3cc(C(=O)O)cc(O)c3C(=O)c3c(O[C@@H]4O[C@H](CO)[C@@H](O)[C@H](O)[C@H]4O)cccc31)c1cccc(OC3O[C@H](CO)[C@@H](O)[C@H](O)[C@H]3O)c1C2=O (some centres undefined)	UBC13 polyUb inconclusive, PREPL inh 105 (no result: RBBP9 inh, SUMO HTRF inh) | PREPL inh cf 92
Oc1ccc(/C=N/Nc2nc(-c3cccnc3)nc3ccccc23)c(O)c1	PREPL inh 58 | PREPL inh cf inactive
COc1ccc(CC(=O)NNC(=O)COc2ccc(Cl)cc2C)cc1S(=O)(=O)N1CCOCC1	none (no result: RBBP9 inh, SUMO HTRF inh)
O=C(C1=C[C@@H](c2ccc(Br)cc2)C[C@@H](OCCCCO)O1)N1CCN(Cc2ccc3c(c2)OCO3)CC1	PREPL inh 67 (no result: ALR H2O2 inh) | PREPL inh cf 59
c1ccc2oc(-c3ccc4nc[nH]c4c3)nc2c1	none
COc1ccc(-c2[nH]nc3c2C(c2ccsc2)C(C#N)=C(N)O3)cc1 (centres undefined)	PREPL inh 89 | PREPL inh cf inactive
COc1cc(SC)ccc1C(=O)NCCOc1ccc(C)c(C)c1	none
Cc1cc(C)c(C)c(OCCCCN2CCCCC2)c1	none (no result: RBBP9 inh)
CCc1ccc(C2CC(c3ccc(Cl)cc3)n3nc(N)nc3N2)cc1 (centres undefined)	PREPL inh 45 | PREPL inh cf 49
Cc1c(C(=O)O)cccc1-c1ccc(/C=N/Nc2ccc(Br)cc2)o1	ALR H2O2 inh 100, PREPL inh 46 | PREPL inh cf inactive
COc1ccc(CS(=O)c2nc(C)cc(C)c2S(C)(=O)=O)cc1 (centres undefined)	none
O=C(Cc1ccccc1)Nc1cccc(N2CCCC2)c1	PREPL inh 51 | PREPL inh cf inactive
CS(=O)(=O)c1ccc(Cl)c(NC(=O)CCN2C(=O)C3CC=CCC3C2=O)c1 (centres undefined)	none (no result: RBBP9 inh, SUMO HTRF inh)
NC(=O)[C@@H]1CCCNc2c(I)cc([N+](=O)[O-])cc2C(=O)N[C@@H](CCCN=C(N)N)C(=O)N[C@@H](CCCN=C(N)N)C(=O)N1	PREPL inh 61 (no result: Rin1-Abl PPI inh) | PREPL inh cf 59
COC(=O)c1c(Cl)c2n3ccccc3c(C)c(-c3ccccc3)c-2c1C(=O)OC	PREPL inh 49 (no result: ALR H2O2 inh) | PREPL inh cf inactive
COc1cc2nc(Nc3ccc(C)c(C)c3)nc(N)c2cc1OC	PREPL inh 52 (no result: RBBP9 inh) | PREPL inh cf 51
COc1cccc(C2CC(c3ccc(F)cc3)Nc3nc(N)nn32)c1 (centres undefined)	PREPL inh 44 | PREPL inh cf 46
COCCN1CCCC(CNCc2cn(C)nc2-c2ccc(Oc3ccccc3)cc2)C1 (centres undefined)	PREPL inh 43 (no result: ALR H2O2 inh) | PREPL inh cf inactive
CC1(C)CCCN(Cc2c(O)ccc3c(=O)c(-c4nc5ccccc5s4)c(N)oc23)C1	PREPL inh 44 (no result: ALR H2O2 inh) | PREPL inh cf inactive
O=C(NCc1ccccc1)c1ccc2c(=O)[nH]c3c(C(=O)NCC4CCCO4)sc(=S)n3c2c1 (centres undefined)	PREPL inh 44 | PREPL inh cf 64
